An excerpt weighted towards active compounds, which were near 2.2% of everything screened.
ARFGAP1 inh – inhibits rat ARF GTPase activating protein 1; 0.26% of 360,000 active; Arfgap1-stimulated ARF1 GTP hydrolysis, GDP FP detection; inhibition, % at 16.5 µM; Q62848;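 active = inhibition above a per-plate limit, mean inhibition of low control wells plus 3 SD, cut at about 25% in these data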;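 note: 0% = DMSO wells with enzyme and 100% = wells lacking Arfgap1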
Target sequence (Q62848 1-136 limits assumed): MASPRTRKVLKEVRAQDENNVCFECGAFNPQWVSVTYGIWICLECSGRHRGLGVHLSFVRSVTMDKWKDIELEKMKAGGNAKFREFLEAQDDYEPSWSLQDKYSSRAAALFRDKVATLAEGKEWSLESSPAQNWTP
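Replicates: Single well per compound | Assay system: Truncated rat Arfgap1 GAP domain | Control set: No-Arfgap1 wells (100%) versus DMSO full-reaction wells (0%) | Times: Enzyme reaction 120 min at 25 °C after 20 min preincubation | Reagent: Human ARF1(Δ1-17)-GTP substrate | Measured by: Tracer-displacement fluorescence polarization with EDTA stop, 620/688 nm | Measure: Percent inhibition of Arfgap1-stimulated GTP hydrolysis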
NRP1-CendR mod – alters CendR peptide binding to human NRP-1. inhibition, % at 25 µM. AID 602438. 0.85% of 360,000 active. O14786. FAM-RPARPAR peptide binding to NRP-1, fluorescence polarization;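 active = inhibition or corrected inhibition above about 18%, plus a signal ratio from 0.5 to 1.5, limit read from the data, passing the limit was not always enough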
V-ATPase pH – regulators of yeast V-ATPase proton transport; 0.37% of 350,000 active; response, % at 10 µM; S. cerevisiae, pHLuorin cytosolic pH fluorescence; in the data active = response mostly above about 7.3%, no sharp cut-off; inactive = mostly below about 5.4%; note: actives read high
Exocytosis inh – blocks lytic granule exocytosis; TALL-104 LAMP-1 surface exposure, flow cytometry; cells stimulated with thapsigargin and PMA; inhibition, % at 10 µM; 0.66% of 360,000 active; AID 651702;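 active = inhibition above about 55%, limit read from the data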
ASAP1 inh – blocks human ASAP1-stimulated Arf1 GTP hydrolysis; AID 624377; GDP FP detection; 0.19% of 360,000 active; inhibition, % at 16.5 µM; Q9ULH1; in the data active = inhibition above about 25%;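 note: 0% = vehicle with enzyme and substrate and 100% = no enzyme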
Target sequence (Q9ULH1 325-724 limits assumed): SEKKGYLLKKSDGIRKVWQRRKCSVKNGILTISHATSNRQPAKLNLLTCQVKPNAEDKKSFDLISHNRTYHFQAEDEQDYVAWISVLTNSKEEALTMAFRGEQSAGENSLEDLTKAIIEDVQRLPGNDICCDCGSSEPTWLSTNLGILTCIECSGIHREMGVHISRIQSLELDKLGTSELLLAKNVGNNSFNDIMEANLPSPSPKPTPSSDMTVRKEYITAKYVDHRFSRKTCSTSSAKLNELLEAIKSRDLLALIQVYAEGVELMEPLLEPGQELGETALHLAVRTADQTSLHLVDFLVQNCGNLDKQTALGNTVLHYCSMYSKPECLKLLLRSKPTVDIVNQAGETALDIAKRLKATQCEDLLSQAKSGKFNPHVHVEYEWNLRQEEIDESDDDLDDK
ARFGAP1 confirm – confirmation of rat ARFGAP1 inhibitors | shares compounds with ARFGAP1 inh | ARFGAP1-stimulated ARF1 GTP hydrolysis, GDP tracer FP | inhibition, % at 16.5 µM | 30% of 890 active;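 active = average inhibition over triplicates above the hit cutoff set in the earlier primary screen, cut at about 25% in these data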;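 note: 0% = Arfgap1 plus ARF1-GTP with DMSO and 100% = wells lacking Arfgap1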
Starred values were filed as active, the others as inactive; . = no result shown.

SMILES	ARFGAP1 inh	NRP1-CendR mod	V-ATPase pH	Exocytosis inh	ASAP1 inh	ARFGAP1 confirm
C=C(C)C(=O)OCC(O)COc1ccc(C(C)(C)c2ccc(OCC(O)COC(=O)C(=C)C)cc2)cc1 (centres undefined)	32*	6	3	17	6	14
Cc1ccc(-c2csc3ncn(Cc4ccc(C(=O)O)cc4)c(=O)c23)cc1C	2	-31	2	-2	4	.
O=C(NCCc1nc2ccccc2[nH]1)c1cccc(Br)c1	25*	-1	-5	-6	-3	-2
COc1cc2c(cc1OC)C(C)N(C(=O)c1cc3c(s1)-c1c(C)cccc1OC3)CC2 (centres undefined)	-2	-5	-1	0	8	.
Cc1c(C(=O)Nc2ccc(-n3cnnn3)cc2)oc2ccccc12	26*	-28	1	12	24	47*
Cc1cc(C(=O)N/N=C\c2cc(C(C)(C)C)ccc2O)n[nH]1	.	4	2	0	.	.
O=C(NNC(=O)c1cccc(S(=O)(=O)N2CCN(c3ccccc3)CC2)c1)c1ccc(Cl)cc1	25*	-10	2	5	-10	4
Cc1ccc(-n2nc3ccc(NC(=O)c4ccco4)cc3n2)cc1	30*	3	-2	1	-6	13
COc1ccc(C=NCCc2ccc(OC)c(OC)c2)cc1OC	-2	2	-1	-9	-8	.
CCCc1nc(SCC(=O)Nc2nnc(CC)s2)c2c(=O)n(C)c(=O)n(C)c2n1	-12	8	5	-1	5	.
CCOC(=O)N(C)c1c(CC)nc2c(OCc3cc(Cl)cc(Cl)c3)cccn12	-8	-6	.	15	-8	.
O=C(Nc1cccc(-c2cc3ccccc3oc2=O)c1)c1ccc(Br)o1	27*	3	1	-4	12	15
COc1ccc(-n2c(=O)c3c4c(sc3n3cnnc23)CC(C)CC4)cc1 (centres undefined)	27*	-4	3	1	16	62*
O=C(Nc1ccc(OC(F)(F)F)cc1)C1CCCN(C(=O)c2ccc(Cl)cc2)C1 (centres undefined)	25*	-4	3	2	14	6
Cc1ccc(CCNc2ccc3ccccc3c2)cn1	12	3	0	34	-12	.
Cc1ccc(CN2CCC[C@]3(N[C@H](c4ccc(C(F)(F)F)cc4)[C@@H]4C(=O)N(Cc5ccccc5)C(=O)[C@@H]43)C2=O)cc1	-6	5	2	2	12	.
COC(=O)[C@]12C[C@H](CC(=O)N3CCOCC3)C(=O)N(CCc3ccc(OC)c(OC)c3)C1=C[C@H](C(C)(C)C)O[C@@H]2C	10	.	.	.	0	.
COc1ccc(OC)c(NC(=O)C2(C)CCN2Cc2ccccc2Cl)c1 (centres undefined)	25*	-1	.	5	-7	6
CC(NC1=CC(=O)c2cccnc2C1=O)C(O)c1ccccc1 (centres undefined)	27*	36*	2	54	17	-9
Cc1ccccc1Nc1nc(N)nc(CSc2nnnn2C)n1	7	10	-2	-1	-2	.
O=C(N[C@H](C(=O)N1CCC[C@H]1C(=O)NCc1ccccc1)c1ccccc1)c1ccc(Cl)c(Cl)c1	10	.	.	.	11	.
COCCn1c(=S)[nH]c2cc(C(=O)N3CCN(c4ccccc4OC)CC3)ccc2c1=O	-3	-6	3	-3	11	.
CN1C(C)(C)CC(=NO)CC1(C)C	-4	4	-2	-8	0	.
Cc1onc(-c2c(F)cccc2Cl)c1C(=O)Nc1ccc(Cl)c(S(=O)(=O)N(C)C)c1	6	6	7	0	5	.
COc1ccc(NS(=O)(=O)c2cccc(C(=O)N/N=C(\C)c3ccncc3)c2)cc1	39*	9	1	-1	6	6
SMILES	ARFGAP1 inh	NRP1-CendR mod	V-ATPase pH	Exocytosis inh	ASAP1 inh	ARFGAP1 confirm
COC(=O)C1=C(C)N(Cc2cccc(C(F)(F)F)c2)C(=NCc2ccc(C(F)(F)F)cc2)NC1c1ccc(C(F)(F)F)cc1 (centres undefined)	32*	.	.	.	19	16
C=CCNc1cccc2c1S(=O)(=O)N[C@H](Cc1ccccc1)CO2	9	.	.	.	-1	.
Cc1ccc(C)c(Oc2cc(NC(=O)CCCn3nc(C)c([N+](=O)[O-])c3C)cc([N+](=O)[O-])c2)c1	26*	-2	-3	16	6	1
Cc1ccc(S(=O)(=O)N2CCC(=O)N(CCOC(=O)Nc3cc(C)cc(C)c3)CC2)cc1	-1	14	1	-8	-3	.
COC(=O)C1=C(C)N(Cc2cccc(C(F)(F)F)c2)C(=NCc2ccc(C(F)(F)F)cc2)NC1c1cccc(F)c1 (centres undefined)	29*	.	.	.	3	6
COc1ccc(NC(=O)c2cc(-c3cc(Cl)ccc3OC)n[nH]2)cc1OC	28*	2	.	-2	11	22
COc1ccc(Cl)cc1NC(=O)CN(C)CC(=O)Nc1cc(OC)c(OC)c(OC)c1	8	-1	3	-13	-2	.
Cc1ccc(/C=N/N(Cc2ccccc2)c2ccccc2)o1	33*	-9	0	5	0	2
COc1ccccc1NC(=O)C(Sc1ccccc1)c1ccccc1 (centres undefined)	-5	-6	1	-5	2	.
COc1cc2c(cc1OC)CN(c1ccc(F)cc1[N+](=O)[O-])CC2	4	9	-2	-8	-1	.
CC(C)Oc1ccc(CCC(=O)N/N=C/c2ccc3c(c2)OCO3)cc1	32*	3	0	-11	1	-1
N#C/C(=C\c1c(N2CCCCC2)nc2ccccn2c1=O)C(=O)NC1CCS(=O)(=O)C1 (centres undefined)	4	-6	2	0	3	.
COC(=O)[C@]12C[C@H](CC(=O)N3CCSCC3)C(=O)N(Cc3ccc4c(c3)OCO4)C1=C[C@H](C(C)(C)C)O[C@@H]2C	3	.	.	.	-5	.
CC1(C)CC(NC(=O)c2ccc3c(c2)OCO3)CC(C)(C)N1	26*	0	-1	-2	4	1
CS(=O)(=O)N(CC(=O)N1CCN(c2ccccc2F)CC1)c1ccc2c(c1)OCCO2	34*	-6	1	-5	-6	-4
c1ccc(CCn2cnc3ccccc32)cc1	26*	4	5	-1	-7	8
O=C(CC1SC(N2CCCC2)=NC1=O)Nc1ccc(C(=O)NCCOc2ccccc2F)cc1 (centres undefined)	-17	13	1	-1	18	.
O=C(NNC(=S)Nc1ccc(Cl)c(Cl)c1)c1ccccn1	26*	10	-1	1	-5	-1
COc1cc(C(=O)NC2CCCCN(C)C2=O)cc(OC)c1OC (centres undefined)	-2	.	.	.	8	.
COc1ccc(C(=O)C=CNNC(=O)c2ccc(Cl)cc2)cc1	26*	3	0	2	-8	-1
COCCCNC(=O)CNC(=O)c1nn(-c2ccc(OC)cc2OC)c(=O)c2ccccc12	-5	-11	2	-3	9	.
CCOC(=O)c1oc2ccccc2c1NC(=O)c1ccc(Cl)s1	32*	2	-3	15	0	6

Screens: PubChem BioAssay, several laboratories
